Test results from ChEMBL document CHEMBL5696442, “Discovery of type II inhibitors of TGFβ-activated kinase 1 (TAK1) and mitogen-activated protein kinase kinase kinase kinase 2 (MAP4K2)” (J Med Chem, 2015).

Key:
[1] = biological target: Mitogen-activated protein kinase 9 (Homo sapiens, UniProt P45984); experiment: Inhibition of JNK2 Lys2 labeling site in human A-375 cells at 5 uM by KiNativ Profiling analysis relative to control; format: cell-based
[2] = biological target: Ribosomal protein S6 kinase alpha-1 (Homo sapiens) (UniProt Q15418); experiment: Inhibition of RSK1 Protein Kinase Domain in human A-375 cells at 0.05 uM by KiNativ Profiling analysis relative to control; format: cell-based
[3] = biological target: Serine/threonine-protein kinase WNK1 (Homo sapiens) (UniProt Q9H4A3); experiment: Inhibition of Wnk1 Lys2 labeling site in human A-375 cells at 5 uM by KiNativ Profiling analysis relative to control; format: cell-based
Serine/threonine-protein kinase WNK1 (Homo sapiens), sequence (Q9H4A3 whole entry, looked up): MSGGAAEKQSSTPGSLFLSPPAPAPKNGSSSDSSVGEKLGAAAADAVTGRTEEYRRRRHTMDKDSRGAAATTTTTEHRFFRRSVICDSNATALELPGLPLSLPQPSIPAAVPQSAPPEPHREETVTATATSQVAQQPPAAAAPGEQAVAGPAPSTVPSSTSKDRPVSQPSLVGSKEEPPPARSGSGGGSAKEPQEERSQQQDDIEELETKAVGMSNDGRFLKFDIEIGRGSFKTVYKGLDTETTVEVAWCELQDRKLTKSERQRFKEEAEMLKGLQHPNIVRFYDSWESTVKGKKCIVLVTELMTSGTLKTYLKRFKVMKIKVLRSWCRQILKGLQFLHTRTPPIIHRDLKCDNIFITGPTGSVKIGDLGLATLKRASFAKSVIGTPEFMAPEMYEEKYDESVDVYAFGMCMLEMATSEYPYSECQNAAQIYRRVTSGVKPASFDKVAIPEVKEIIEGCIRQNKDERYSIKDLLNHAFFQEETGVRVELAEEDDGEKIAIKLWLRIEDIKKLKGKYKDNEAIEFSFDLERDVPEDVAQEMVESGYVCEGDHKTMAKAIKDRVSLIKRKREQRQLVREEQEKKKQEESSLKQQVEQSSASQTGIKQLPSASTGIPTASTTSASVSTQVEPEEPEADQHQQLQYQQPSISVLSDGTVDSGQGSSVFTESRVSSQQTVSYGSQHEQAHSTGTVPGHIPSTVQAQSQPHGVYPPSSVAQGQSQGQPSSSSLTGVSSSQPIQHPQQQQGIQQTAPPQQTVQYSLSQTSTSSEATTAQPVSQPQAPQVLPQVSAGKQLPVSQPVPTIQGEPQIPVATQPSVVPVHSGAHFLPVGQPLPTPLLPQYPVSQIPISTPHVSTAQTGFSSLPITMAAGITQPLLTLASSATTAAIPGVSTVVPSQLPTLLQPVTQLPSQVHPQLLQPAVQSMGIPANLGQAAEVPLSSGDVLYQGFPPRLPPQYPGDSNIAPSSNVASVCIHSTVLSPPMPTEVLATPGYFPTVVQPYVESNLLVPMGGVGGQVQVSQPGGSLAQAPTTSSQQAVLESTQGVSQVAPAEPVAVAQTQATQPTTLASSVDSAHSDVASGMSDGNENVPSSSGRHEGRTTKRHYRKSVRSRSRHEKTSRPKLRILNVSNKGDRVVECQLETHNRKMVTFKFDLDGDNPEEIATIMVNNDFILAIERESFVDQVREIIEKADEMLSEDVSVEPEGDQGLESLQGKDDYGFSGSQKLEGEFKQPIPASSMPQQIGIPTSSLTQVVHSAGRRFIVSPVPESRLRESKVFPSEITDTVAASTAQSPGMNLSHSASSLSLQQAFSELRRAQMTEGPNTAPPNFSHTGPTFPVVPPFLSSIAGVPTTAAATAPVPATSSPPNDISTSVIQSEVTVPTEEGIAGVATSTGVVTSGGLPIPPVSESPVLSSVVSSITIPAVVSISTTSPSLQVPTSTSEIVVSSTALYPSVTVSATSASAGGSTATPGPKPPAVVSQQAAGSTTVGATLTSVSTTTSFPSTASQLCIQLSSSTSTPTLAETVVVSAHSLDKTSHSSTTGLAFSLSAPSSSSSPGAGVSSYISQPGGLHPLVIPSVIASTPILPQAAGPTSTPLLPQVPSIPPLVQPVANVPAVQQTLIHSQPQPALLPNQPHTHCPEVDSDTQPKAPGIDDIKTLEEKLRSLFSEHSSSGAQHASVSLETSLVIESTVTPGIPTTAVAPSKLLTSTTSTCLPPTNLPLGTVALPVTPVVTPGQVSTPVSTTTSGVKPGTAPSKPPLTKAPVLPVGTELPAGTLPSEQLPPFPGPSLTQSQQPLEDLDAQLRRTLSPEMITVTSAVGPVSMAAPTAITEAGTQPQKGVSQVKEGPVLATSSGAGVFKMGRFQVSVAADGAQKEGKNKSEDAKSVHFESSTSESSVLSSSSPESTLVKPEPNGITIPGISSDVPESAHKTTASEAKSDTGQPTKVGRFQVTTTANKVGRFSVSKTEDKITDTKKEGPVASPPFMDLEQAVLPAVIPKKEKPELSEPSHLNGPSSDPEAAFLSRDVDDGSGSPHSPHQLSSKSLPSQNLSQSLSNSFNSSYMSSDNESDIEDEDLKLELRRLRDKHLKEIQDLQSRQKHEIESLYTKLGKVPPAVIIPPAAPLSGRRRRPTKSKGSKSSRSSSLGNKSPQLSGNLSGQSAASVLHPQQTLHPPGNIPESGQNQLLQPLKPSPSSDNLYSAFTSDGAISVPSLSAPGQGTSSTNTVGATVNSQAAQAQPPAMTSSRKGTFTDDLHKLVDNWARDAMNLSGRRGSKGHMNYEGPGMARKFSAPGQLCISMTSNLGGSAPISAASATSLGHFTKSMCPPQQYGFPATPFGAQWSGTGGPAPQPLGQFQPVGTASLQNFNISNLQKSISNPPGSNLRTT

[4] = Inhibition of p70S6K ATP Loop labeling site harbouring GGYGKVFQVR in human A-375 cells at 5 uM by KiNativ Profiling analysis relative to control; conditions: condition cancer
[5] = biological target: Proto-oncogene tyrosine-protein kinase Src (Homo sapiens, UniProt P12931); experiment: Inhibition of SRC ACT labeling site in human A-375 cells at 5 uM by KiNativ Profiling analysis relative to control; format: cell-based
Proto-oncogene tyrosine-protein kinase Src, sequence (P12931 2-536 limits assumed): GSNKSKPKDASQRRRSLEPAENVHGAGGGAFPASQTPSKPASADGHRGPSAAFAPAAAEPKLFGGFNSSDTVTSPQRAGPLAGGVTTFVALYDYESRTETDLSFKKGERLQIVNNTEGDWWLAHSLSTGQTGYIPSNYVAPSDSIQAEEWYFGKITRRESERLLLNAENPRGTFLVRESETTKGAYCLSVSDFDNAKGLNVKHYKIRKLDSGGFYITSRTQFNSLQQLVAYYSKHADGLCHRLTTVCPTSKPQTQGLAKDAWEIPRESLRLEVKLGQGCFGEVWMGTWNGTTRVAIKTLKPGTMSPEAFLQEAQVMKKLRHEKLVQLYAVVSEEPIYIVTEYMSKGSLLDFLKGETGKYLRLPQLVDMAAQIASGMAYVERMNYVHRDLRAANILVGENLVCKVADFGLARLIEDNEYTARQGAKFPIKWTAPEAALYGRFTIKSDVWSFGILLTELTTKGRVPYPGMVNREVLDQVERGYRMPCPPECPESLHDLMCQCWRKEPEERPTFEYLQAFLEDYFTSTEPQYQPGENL

[6] = biological target: T1, Serine/threonine-protein kinase STK11 (Homo sapiens) (UniProt Q15831); experiment: Inhibition of LKB1 Lys2 labeling site in human A-375 cells at 0.05 uM by KiNativ Profiling analysis relative to control; format: cell-based
T1 sequence (whole entry): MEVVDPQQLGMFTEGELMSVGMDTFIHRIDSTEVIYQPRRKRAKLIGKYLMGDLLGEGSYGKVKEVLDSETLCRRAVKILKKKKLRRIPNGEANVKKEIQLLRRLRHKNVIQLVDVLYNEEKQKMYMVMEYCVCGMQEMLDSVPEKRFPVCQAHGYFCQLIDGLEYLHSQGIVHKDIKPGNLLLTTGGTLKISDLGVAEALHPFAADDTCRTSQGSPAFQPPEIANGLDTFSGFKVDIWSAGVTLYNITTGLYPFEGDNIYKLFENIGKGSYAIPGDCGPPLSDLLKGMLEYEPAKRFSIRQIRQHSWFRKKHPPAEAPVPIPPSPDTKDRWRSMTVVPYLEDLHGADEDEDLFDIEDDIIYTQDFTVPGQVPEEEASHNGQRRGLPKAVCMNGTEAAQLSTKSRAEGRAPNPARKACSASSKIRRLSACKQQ

[7] = biological target: Ribosomal protein S6 kinase alpha-3 (Homo sapiens) (UniProt P51812); experiment: Inhibition of RSK2 domain2 Protein Kinase Domain in human A-375 cells at 0.5 uM by KiNativ Profiling analysis relative to control; format: cell-based
Ribosomal protein S6 kinase alpha-3 (Homo sapiens), sequence (P51812 whole entry, the tested form may be a part): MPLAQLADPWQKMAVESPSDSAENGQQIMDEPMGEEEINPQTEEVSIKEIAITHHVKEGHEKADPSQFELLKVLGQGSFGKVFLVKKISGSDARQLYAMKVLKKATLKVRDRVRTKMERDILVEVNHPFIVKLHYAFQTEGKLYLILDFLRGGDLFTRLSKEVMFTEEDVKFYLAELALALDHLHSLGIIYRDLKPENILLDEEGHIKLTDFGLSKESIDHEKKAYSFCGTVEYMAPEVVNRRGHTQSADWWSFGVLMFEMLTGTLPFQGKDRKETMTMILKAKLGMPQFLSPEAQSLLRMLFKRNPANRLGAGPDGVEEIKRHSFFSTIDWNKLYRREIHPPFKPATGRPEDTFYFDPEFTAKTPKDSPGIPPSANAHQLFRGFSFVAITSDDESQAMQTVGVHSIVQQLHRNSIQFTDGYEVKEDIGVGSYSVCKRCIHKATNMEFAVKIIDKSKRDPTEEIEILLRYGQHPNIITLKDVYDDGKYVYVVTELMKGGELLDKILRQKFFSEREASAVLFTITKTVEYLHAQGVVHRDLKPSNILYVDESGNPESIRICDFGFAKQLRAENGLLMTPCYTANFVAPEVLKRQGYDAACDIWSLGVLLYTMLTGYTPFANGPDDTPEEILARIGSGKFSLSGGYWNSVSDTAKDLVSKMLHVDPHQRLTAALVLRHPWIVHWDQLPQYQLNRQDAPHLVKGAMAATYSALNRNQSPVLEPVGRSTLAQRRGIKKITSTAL
How it was run: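 Live A375 melanoma cells treated with compound at 5 or 0.5 μM, then lysed. Lysate kinases were labeled with a lysine-reactive ATP or ADP-biotin probe. Inhibition was read as protection of labeling sites from the probe.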

[8] = biological target: T2, Serine/threonine-protein kinase Chk1 (Homo sapiens) (UniProt O14757); experiment: Inhibition of CHK1 Lys2 labeling site harbouring DIKPENLLLDER in human A-375 cells at 0.5 uM by KiNativ Profiling analysis relative to control; format: cell-based
T2 sequence (whole entry): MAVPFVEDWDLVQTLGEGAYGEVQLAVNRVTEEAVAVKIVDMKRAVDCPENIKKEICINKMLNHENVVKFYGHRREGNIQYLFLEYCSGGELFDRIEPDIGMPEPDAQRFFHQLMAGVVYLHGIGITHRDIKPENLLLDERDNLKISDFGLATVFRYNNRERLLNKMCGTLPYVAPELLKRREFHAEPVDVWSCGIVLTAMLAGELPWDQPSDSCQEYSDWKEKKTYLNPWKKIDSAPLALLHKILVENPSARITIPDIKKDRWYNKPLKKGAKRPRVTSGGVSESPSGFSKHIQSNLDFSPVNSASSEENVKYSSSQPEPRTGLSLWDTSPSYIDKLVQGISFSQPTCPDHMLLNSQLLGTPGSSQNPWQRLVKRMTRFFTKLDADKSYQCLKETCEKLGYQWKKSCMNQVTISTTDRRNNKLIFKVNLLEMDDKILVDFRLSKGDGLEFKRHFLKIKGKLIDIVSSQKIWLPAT
How it was run: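 Live A375 melanoma cells were treated with compound at 5 or 0.5 μM. The cells were then lysed, and the lysates were labeled with a lysine-reactive ATP or ADP-biotin acyl probe (KiNativ). Inhibition is the compound's protection of each kinase labeling-site peptide from probe labeling, relative to untreated control.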

[9] = biological target: Serine/threonine-protein kinase 38 (Homo sapiens) (UniProt Q15208); experiment: Inhibition of NDR1 Lys2 labeling site in human A-375 cells at 0.5 uM by KiNativ Profiling analysis relative to control; format: cell-based
Serine/threonine-protein kinase 38 (Homo sapiens), sequence (Q15208 2-465 limits assumed): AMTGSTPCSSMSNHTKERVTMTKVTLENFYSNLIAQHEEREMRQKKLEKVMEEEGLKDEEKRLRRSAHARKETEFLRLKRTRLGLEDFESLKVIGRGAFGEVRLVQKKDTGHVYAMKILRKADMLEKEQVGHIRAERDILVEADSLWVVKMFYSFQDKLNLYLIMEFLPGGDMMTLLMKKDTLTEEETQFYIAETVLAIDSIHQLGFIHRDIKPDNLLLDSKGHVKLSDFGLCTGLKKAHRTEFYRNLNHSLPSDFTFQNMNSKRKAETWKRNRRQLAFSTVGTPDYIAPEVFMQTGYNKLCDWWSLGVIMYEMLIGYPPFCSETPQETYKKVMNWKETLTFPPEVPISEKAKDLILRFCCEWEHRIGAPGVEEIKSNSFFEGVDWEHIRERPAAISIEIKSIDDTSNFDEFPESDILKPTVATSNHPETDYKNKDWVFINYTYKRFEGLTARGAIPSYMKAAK

[10] = biological target: T3, Mitogen-activated protein kinase kinase kinase 2 (Homo sapiens) (UniProt Q9Y2U5); experiment: Inhibition of MAP3K2 Lys1 labeling site harbouring VYLCYDVDTGRELAVKQVQFDPDSPETSKEVNALECEIQLLK in human A-375 cells at 5 uM by KiNativ Profiling analysis relative to control; format: cell-based
T3 sequence (whole entry): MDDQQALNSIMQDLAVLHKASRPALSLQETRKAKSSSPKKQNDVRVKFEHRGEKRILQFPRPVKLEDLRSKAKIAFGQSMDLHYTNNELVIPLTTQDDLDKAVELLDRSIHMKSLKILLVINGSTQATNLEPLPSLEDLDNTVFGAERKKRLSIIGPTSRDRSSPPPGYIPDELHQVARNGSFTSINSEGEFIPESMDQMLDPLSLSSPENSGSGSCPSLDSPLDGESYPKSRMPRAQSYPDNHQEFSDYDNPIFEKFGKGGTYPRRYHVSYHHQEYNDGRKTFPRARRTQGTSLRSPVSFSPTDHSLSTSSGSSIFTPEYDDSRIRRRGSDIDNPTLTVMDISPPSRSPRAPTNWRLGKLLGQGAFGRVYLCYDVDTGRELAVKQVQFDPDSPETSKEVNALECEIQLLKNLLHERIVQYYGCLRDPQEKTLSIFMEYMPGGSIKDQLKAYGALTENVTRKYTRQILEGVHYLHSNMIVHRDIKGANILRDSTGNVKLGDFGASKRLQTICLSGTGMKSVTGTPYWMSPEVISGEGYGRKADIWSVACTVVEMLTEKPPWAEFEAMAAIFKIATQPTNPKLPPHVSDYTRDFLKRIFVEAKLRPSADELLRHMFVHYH

[11] = biological target: Mitogen-activated protein kinase 10 (Homo sapiens, UniProt P53779); experiment: Inhibition of JNK3 Lys2 labeling site in human Huh-7 cell lysate at 1 uM by KiNativ Profiling analysis relative to control; format: subcellular
Mitogen-activated protein kinase 10, sequence (P53779 whole entry): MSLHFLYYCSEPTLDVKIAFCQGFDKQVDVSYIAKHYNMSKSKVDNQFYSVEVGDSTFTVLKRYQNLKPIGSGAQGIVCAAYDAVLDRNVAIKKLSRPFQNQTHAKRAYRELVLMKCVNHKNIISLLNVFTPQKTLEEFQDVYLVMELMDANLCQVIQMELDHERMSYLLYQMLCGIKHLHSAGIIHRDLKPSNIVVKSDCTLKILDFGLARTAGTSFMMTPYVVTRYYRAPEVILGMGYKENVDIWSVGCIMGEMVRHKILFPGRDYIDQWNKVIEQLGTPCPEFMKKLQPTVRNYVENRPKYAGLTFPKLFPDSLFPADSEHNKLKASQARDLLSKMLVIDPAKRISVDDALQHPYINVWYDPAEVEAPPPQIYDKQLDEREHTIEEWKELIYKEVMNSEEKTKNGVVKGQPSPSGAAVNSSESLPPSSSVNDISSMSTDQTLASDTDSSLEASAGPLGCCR

Mitogen-activated protein kinase 9, sequence (P45984 whole entry, looked up, the tested form may be a part): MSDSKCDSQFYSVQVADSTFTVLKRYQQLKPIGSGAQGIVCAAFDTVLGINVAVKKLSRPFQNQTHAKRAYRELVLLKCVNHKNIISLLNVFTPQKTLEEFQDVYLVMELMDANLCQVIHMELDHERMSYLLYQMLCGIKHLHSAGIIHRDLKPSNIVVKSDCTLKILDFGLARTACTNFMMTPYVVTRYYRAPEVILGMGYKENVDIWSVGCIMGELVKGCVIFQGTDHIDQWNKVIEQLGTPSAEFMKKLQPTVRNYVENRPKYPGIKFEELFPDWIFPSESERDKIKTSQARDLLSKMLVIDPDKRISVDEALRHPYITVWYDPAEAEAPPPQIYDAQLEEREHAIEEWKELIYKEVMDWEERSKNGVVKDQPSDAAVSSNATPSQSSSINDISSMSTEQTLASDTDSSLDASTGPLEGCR

Structure (SMILES)	inhibition [1]	inhibition [2]	inhibition [3]	inhibition at 5 µM [4]	inhibition [5]	inhibition [6]	inhibition [7]	inhibition [8]	inhibition [9]	inhibition [10]	inhibition [11]
CCN1CCN(Cc2ccc(NC(=O)c3ccc(C)c(/C=C/c4cnc5[nH]ccc5c4OC)c3)cc2C(F)(F)F)CC1	76.9%	1.4%	14.3%	-8%	> 99%	28.3%	-4.1%	19.4%	30.6%	55.5%	–
CCN1CCN(Cc2ccc(NC(=O)c3ccc(C)c(Oc4ccnc5[nH]ccc45)c3)cc2C(F)(F)F)CC1	90.3%	-4.7%	-5.5%	14.7%	89.6%	13.1%	7.2%	45.2%	33.9%	42.3%	–
CNc1cc(Oc2cc(C(=O)Nc3cc(-n4cnc(C)c4)cc(C(F)(F)F)c3)ccc2C)ncn1	–	–	–	–	–	–	–	–	–	–	18.4%
CNc1cc(Oc2cc(C(=O)Nc3cc(N4CCN(C)CC4)cc(C(F)(F)F)c3)ccc2C)ncn1	–	–	–	–	–	–	–	–	–	–	7%
